# ZTA counter – blocks Epstein-Barr virus ZTA, an EBNA-1 counter-screen. inhibition, % at 11 µM. P03206. ZTA-DNA binding, fluorescence polarization. hit rate 0.15% among 320,000; in the data active means inhibition above about 33%
# Target sequence (P03206 whole entry, looked up): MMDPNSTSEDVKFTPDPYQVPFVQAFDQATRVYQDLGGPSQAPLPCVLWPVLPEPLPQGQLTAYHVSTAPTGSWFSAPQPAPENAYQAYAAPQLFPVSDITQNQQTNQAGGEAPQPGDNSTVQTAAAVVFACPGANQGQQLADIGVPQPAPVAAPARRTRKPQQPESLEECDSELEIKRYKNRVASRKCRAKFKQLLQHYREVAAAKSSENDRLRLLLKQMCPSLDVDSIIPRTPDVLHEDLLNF
# NS3 helicase inh – HCV NS3 helicase inhibition. hit rate 0.56% among 290,000. inhibition, % at 10.9 µM. NS3 helicase DNA unwinding, Cy5 molecular beacon fluorescence;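 active means inhibition above the mean of all tested compounds plus 3 SD, set per campaign, cut at about 35% in these data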;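 further: 0% = DMSO wells and 100% = thioflavine S control wells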
#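 System: NS3 helicase fragment of HCV / Schedule: 1 h at 25 °C / Control set: DMSO alone as 0% and 110 µM thioflavine S as 100% / Reagent: Cy5/quencher beacon DNA duplex and ATP to start / Technique: Cy5 fluorescence / Replication: singlicate / Evaluation: % inhibition of end-to-start signal ratio versus controls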
# EBNA-1 inhibitor – blocks EBNA-1 binding to DNA; EBNA-1 DNA binding, fluorescence polarization; inhibition, % at 14.8 µM; hit rate 0.34% among 300,000; AID 1950; in the data active means inhibition above about 28%
# ALR inh – inhibitors of human sulfhydryl oxidase ALR | AID 485317 | inhibition, % (no concentration beside the values) | purified ALR, DTT oxidation, H2O2 HRP-luminol luminescence | P55789 | hit rate 3.8% among 290,000;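 active means mean replicate inhibition above about 79%, with every replicate also reaching it, limit read from the data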
# Target sequence (P55789 whole entry, looked up): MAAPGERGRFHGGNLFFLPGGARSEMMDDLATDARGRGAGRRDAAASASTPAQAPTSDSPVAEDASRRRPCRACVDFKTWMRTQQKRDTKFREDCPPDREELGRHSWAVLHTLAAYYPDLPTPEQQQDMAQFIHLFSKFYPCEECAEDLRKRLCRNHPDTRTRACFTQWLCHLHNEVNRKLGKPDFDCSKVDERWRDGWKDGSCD
# M18AAP inhibitor – blocks P. falciparum M18 aspartyl aminopeptidase. hit rate 1.2% among 290,000. inhibition, % at 7.35 µM. recombinant PfM18AAP, H-Glu-NHMec fluorogenic cleavage;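 active means inhibition above the campaign mean inhibition over all tested compounds plus 3 SD, cut at about 28% in these data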;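 further: 0% = plate median of test compound wells and 100% = 2 mM ZnCl2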
# core dimer inh – HCV core protein dimerization inhibition | hit rate 0.33% among 300,000 | AID 1899 | TR-FRET GST/Flag-core106 dimerization, 1536-well | inhibition, % at 5 µM;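 active means inhibition above the mean of all tested compounds plus 3 SD, set per screening campaign, cut at about 45% in these data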
#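 test system = GST/Flag-tagged HCV core106 proteins | probe or stimulus = Eu donor and XL665 acceptor anti-tag antibodies | times = compound-protein-antibody incubation 4 h at 22.5 °C | signal = TR-FRET, excitation 340 nm, emission 617 and 671 nm | measure = percent inhibition of core106 dimerization signal | controls = wells lacking GST-core106 and wells with excess unlabelled core106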
# NS3 hel confirm – confirmation of Hepatitis C virus NS3 helicase inhibitors. shares compounds with NS3 helicase inh. NS3 helicase DNA unwinding, Cy5 molecular beacon fluorescence. inhibition, % at 10.9 µM. hit rate 31% among 1,600. AID 1943;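 active means inhibition above the mean of all tested compounds plus 3 SD, cutoff set per campaign, cut at about 36% in these data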
# DNA FID counter – counter-screen for HCV NS3 helicase inhibitors: DNA intercalator displacement | shares compounds with NS3 helicase inh | DNA fluorescent intercalator displacement, fluorescence | inhibition, % at 7.9 µM | hit rate 4% among 1,600; in the data active means inhibition above about 37%;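 further: 0% = vehicle and 100% = reference compound; higher means more displacement of ethidium bromide from the DNA hairpin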
# FID counter DR – displaces fluorescent intercalator from DNA, HCV helicase counter-screen. IC50, µM. 120 tested, under 10 active. shares compounds with NS3 helicase inh. fluorescent intercalator displacement from DNA, fluorescence; call rule not given here
# Starred values were filed as active, the others as inactive; u = inconclusive; x = no result given. Hits are enriched below; roughly 5.2% of the tested compounds scored in any of these assays.
SMILES,ZTA counter,NS3 helicase inh,EBNA-1 inhibitor,ALR inh,M18AAP inhibitor,core dimer inh,NS3 hel confirm,DNA FID counter,others
COc1ccc(NS(=O)(=O)c2ccc(O)c(NC(=O)c3ccc(S(=O)(=O)N4CCCC4)cc3)c2)cc1,-5,-10,-11,-21,1,1,x,x,
CCN(C(=O)COC(=O)c1c2c(nc3ccccc13)/C(=C/c1ccccc1)CC(C)C2)C1CCS(=O)(=O)C1 (centres undefined),12,-16,0,-22,-1,6,x,x,
CCc1c(O)nc(SCC(=O)Nc2ccccc2OC)n(-c2ccccc2C)c1=O,-13,28,-12,36,-7,-5,x,x,
O=C(N/N=C\C=C\c1ccco1)C1COc2ccccc2O1 (centres undefined),16,44*,6,-1,5,5,-2,-8,
CCN(CC)S(=O)(=O)c1ccc(NC(=O)COC(=O)c2ccc(NC(=O)CC#N)cc2)cc1,-20,41*,-6,99*,-5,25,11,16,
Cc1sc2c(c1C)C(O)=C(C(=O)Nc1ccccc1)S(=O)(=O)N2C,1,44*,-7,x,-12,-2,60*,-4,
Cc1ccc2c(c1)[C@@H]1[C@H](CO2)[C@H](c2ccccc2)[C@]2(C)C(=O)N[C@H](C)C(=O)N12,x,x,x,-4,x,x,x,x,
Cc1cccn2c(=O)c3cc(C(=O)NC4CCCC4)c(=N)n(C4CCCCC4)c3nc12,-22,40*,-7,-2,1,-16,-14,18,
COc1ccc(C(=O)Nc2nnc(SCC(=O)NC3CC3)s2)cc1,-3,7,1,2,3,-2,x,x,
CN(C)c1ccc(/C=C/c2ccc3c4ccccc4ccc3[n+]2-c2ccccc2)cc1,x,63*,x,x,3,x,91*,101*,
O=C(CSc1ccsc1[N+](=O)[O-])Nc1cc(F)ccc1F,x,29,x,x,-4,x,x,x,
C/C(CCc1ccc2c(c1)OCO2)=N\NC(=O)c1ccccc1Br,-6,7,0,1,-18,0,x,x,
Cc1ccc(C(=O)c2c(C)oc3c2C(=O)C(=O)c2ccccc2-3)cc1,-8,36*,-10,3,15,11,-9,-7,
COc1ccc(Oc2ccc3c(C(F)(F)F)cc(C(F)(F)F)nc3n2)cc1,-25,2,-2,-4,0,-3,x,x,
Cc1nn(-c2ccccc2)c2nc(-c3ccco3)cc(C(=O)O)c12,10,42*,17,97*,-71,14,67*,-9,
CCn1cc(C(=O)NCc2ccc(Cl)cc2)c(=O)c2cc(S(=O)(=O)N(C)C)ccc21,-32,-5,-6,-7,-7,8,x,x,
CC(=O)OCCCNc1cc(SCc2ccco2)c2nonc2c1[N+](=O)[O-],-25,41*,9,90*,-13,36,31,27,
CC(OC(=O)C1=Cc2ccccc2OC1)C(=O)NC(C)(C)C (centres undefined),5,6,6,24,-3,6,x,x,
C[C@@H](CN=[N+]=[N-])CN1CC[C@H](O)CCC1=O,-8,37*,2,0,-2,-8,-8,15,
Cc1ccccc1C(=O)Nc1ccccc1,-4,-3,-9,-13,-2,-2,x,x,
O=C(/C=C/c1ccco1)Nc1nc(-c2ccc(F)c(F)c2)cs1,24,54*,2,-6,-4,7,-6,5,
N#C/C(=C\c1ccc(OCc2ccc(C(=O)O)cc2)cc1)C(=O)NCc1ccccc1,17,39*,18,30,4,23,70*,-27,FID counter DR=>79
COc1cccc(-c2ccc(SCC(=O)N3CCc4ccccc43)nn2)c1,-20,-8,-6,-5,2,11,x,x,
COc1ccc(-c2n[nH]c(=S)n2N)c(OC)c1,-8,0,0,17,20,-5,x,x,
O=C(O)CCCC(=O)N1CCN(c2cccc(Cl)c2)CC1,12,3,10,-6,-1,-2,x,x,
SMILES,ZTA counter,NS3 helicase inh,EBNA-1 inhibitor,ALR inh,M18AAP inhibitor,core dimer inh,NS3 hel confirm,DNA FID counter,others
CCC(C)(C)NC(=O)CN(Cc1ccccc1Cl)C(=O)CCC(=O)Nc1cc(C)ccn1,-6,-1,3,-8,1,-1,x,x,
CCC(C(=O)NCCc1c[nH]c2cc(OC)ccc12)c1ccccc1 (centres undefined),4,2,5,21,-3,10,x,x,
Cc1ccccc1CN1CCc2c(OCC(=O)N3CCCc4ccccc43)cccc2C1=O,-4,75*,6,x,8,11,-12,-44,
Cc1ccc(-n2nc3ccc(N)cc3n2)cc1C,-26,70*,-13,-15,10,-1,-9,28,
COc1ccc(C2CC(=O)C(CS(=O)(=O)c3ccccc3)C(=O)C2)cc1 (centres undefined),6,43*,6,48,9,-2,-5,-36,
O=C(/C=C/c1ccc(-c2ccccc2)o1)c1ccccc1,2,47*,11,7,-21,25,-19,1,
CSCCC(NC(=O)c1ccco1)C(=O)NCC(C)(C)N1CCOCC1 (centres undefined),-2,x,x,-8,x,x,x,x,
N=c1c(S(=O)(=O)c2ccc(Cl)cc2)cc2c(=O)n3ccccc3nc2n1Cc1ccco1,-9,45*,-5,x,11,35,70*,48*,
Oc1ccc(Nc2nc(-c3ccccc3O)nc3ccccc23)cc1,x,-7,x,50,-11,x,x,x,
COC(=O)COc1ccc(C2Nc3c(Cl)ccc(C(=O)O)c3C3C=CCC32)cc1 (centres undefined),10,23,4,21,15,14,x,x,
CCC1(c2ccccc2)NC(=O)N(CC(=O)Nc2ccc(N3CCCC3)cc2C)C1=O (centres undefined),2,x,-17,u,x,-11,x,x,
C(=N\Nc1nc2ccccc2s1)/c1ccc2c(c1)OCO2,0,6,-11,-2,17,-11,x,x,
Cc1cc(N2C(=O)C(=O)/C(=C(/O)c3ccc(F)cc3)C2c2ccc(Cl)cc2)no1 (centres undefined),1,43*,-24,x,12,14,68*,-4,
CCOc1ccc(N(CC(=O)NC2CCCCC2)C(=O)Cn2nnc(-c3ccc(C)o3)n2)cc1,x,-5,x,x,-3,x,x,x,
